Measured values pooled from the literature.
Target: STE20/SPS1-related proline-alanine-rich protein kinase (STK39, Homo sapiens, UniProt Q9UEW8)

Structure (SMILES)	read-out	technique	tested at	remaining binding
CN(C)c1ncnc(-c2ccc3nc(Nc4cc(CN5CCN(C(=O)CC(F)(F)F)CC5)ccn4)[nH]c3c2)c1Cl	cell-free assay	competition with immobilised ligand	1 µM	69%
O=C(NCC1CCOCC1)c1n[nH]cc1NC(=O)c1c(F)cccc1F	binding	competition with immobilised ligand	1 µM	96%
CN(CCCC(F)(F)F)c1nccc(-c2cnn3ncccc23)n1	binding		1 µM	82%
Nc1ncc2c(n1)-c1c([nH]c3ccc(C#CC4CC4)cc13)CCCC2	binding	competition with immobilised ligand	1 µM	53%
CS(=O)(=O)NCC[C@H](NC(=O)c1cncc2c1cnn2-c1ccc(F)cc1)c1ccnc(S(C)(=O)=O)c1	cell-free assay	competition with immobilised ligand	1 µM	80%
COc1ccnn2ncc(-c3ccnc(N(C)C)n3)c12	binding		1 µM	49%
N#CC1(c2ccccn2)CCN(Cc2cc(C(=O)N3CCCC3)c(=O)n3ccccc23)CC1	cell-free assay	competition with immobilised ligand	1 µM	75%
O=C(c1ccc(Nc2ncc(Cl)c(-c3cc4ccccc4s3)n2)cc1)N1CCC(N2CCCC2)CC1	binding	competition with immobilised ligand	1 µM	36%
CN(C)c1ncc(F)c(-c2cnn3ncccc23)n1	binding		1 µM	74%
COc1cnc(Nc2cccc(S(N)(=O)=O)c2)nc1N1CCN(c2ccccc2)CC1	binding	competition with immobilised ligand	1 µM	75%
N[C@@H]1CCN(c2nccc(-c3cnn4ncccc34)n2)C1	binding		1 µM	100%
Cc1cc(NC(=O)c2cccc(S(F)(F)(F)(F)F)c2)cc(-n2ccn3nc(-c4cccnc4)cc23)c1	cell-free assay	competition with immobilised ligand	1 µM	100%
O=C(NCCCN1CCOCC1)c1ccc(Nc2nccc(-c3cc4ccccc4s3)n2)cc1	binding	competition with immobilised ligand	1 µM	73%
COc1cc(-c2cn(C3CCc4ccccc4N(CC(F)(F)F)C3=O)nn2)ccc1-n1ccc(C)n1 (stereo not drawn)	cell-free assay	competition with immobilised ligand	1 µM	98%
CN(C)c1nccc(-c2cnn3ncccc23)n1	binding		1 µM	28%
O=C(NCc1ncc(C(F)(F)F)cc1Cl)c1ccc2c(c1)C1(CCS(=O)(=O)CC1)[C@H](C1CC1)N2S(=O)(=O)c1ccc(F)cc1	cell-free assay	competition with immobilised ligand	1 µM	84%
c1cncc(-c2cccc(Nc3nccc(NC4CCCCC4)n3)c2)c1	binding	competition with immobilised ligand	10 µM	97%
Cc1cnc(Nc2ccc(C(=O)N3CCC(N4CCCC4)CC3)cc2)nc1-c1cc2ccccc2s1	binding	competition with immobilised ligand	1 µM	53%
COc1ncc2cc3ccccc3nc2c1C#N	cell-free assay	competition with immobilised ligand	5 µM	100%
C[C@H]1CCN(c2nccc(-c3cnn4ncccc34)n2)C1	binding		1 µM	62%
C[C@@H](c1ccc(-n2cnc3c(N)ncnc32)cc1)N1CCc2nn(C)c(Cc3ccccc3)c2C1=O	binding	competition with immobilised ligand	0.1 µM	84%
